Test results from ChEMBL document CHEMBL4229460, “Design and biological evaluation of novel hybrids of 1, 5-diarylpyrazole and Chrysin for selective COX-2 inhibition” (Bioorg Med Chem, 2018).

Experiments:
HeLa [1] = experiment: Induction of apoptosis in human HeLa cells assessed as early apoptotic cells at 2.5 uM after 24 hrs by Annexin-V-FITC/propidium iodide staining based flow cytometry (reference value: 2.98%); format: functional
How it was run: (§1)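 HeLa seeded at 2 × 10⁵ cells/well. Dose series was 0, 1.25, 2.5, 5 and 10 μM for 24 h; time course was 5 μM for 12, 24, 36 or 48 h. Trypsinized and washed in ice-cold PBS, then stained in binding buffer with Annexin V-FITC and PI for 10 min in the dark. Flow cytometry scored early (Annexin⁺/PI⁻) and late (Annexin⁺/PI⁺) apoptotic cells.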

HeLa [2] = experiment: Disruption of mitochondrial membrane potential in human HeLa cells assessed as intact mitochondrial membrane at 10 uM after 12 hrs by JC1 staining based flow cytometry (reference value: 99.2%); format: functional
HeLa [3] = experiment: Induction of apoptosis in human HeLa cells assessed as necrotic cells at 5 uM after 36 hrs by Annexin-V-FITC/propidium iodide staining based flow cytometry (reference value: 1.12%); format: functional
How it was run: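 HeLa cells in DMEM with 10% FBS, penicillin/streptomycin, 37 °C, 5% CO₂; seeded 2 × 10⁵ cells/well in six-well plates, treated at 0, 1.25, 2.5, 5 and 10 μM for 24 h, or at 5 μM for 12, 24, 36 or 48 h. Cells trypsinized, washed in ice-cold PBS, stained in binding buffer with Annexin V-FITC and PI for 10 min in the dark, then analyzed by flow cytometry.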

HeLa [4] = experiment: Induction of apoptosis in human HeLa cells assessed as late apoptotic cells at 10 uM after 24 hrs by Annexin-V-FITC/propidium iodide staining based flow cytometry (reference value: 1.72%); format: functional; how it was run: as §1
HeLa [5] = experiment: Cell cycle arrest in human HeLa cells assessed as accumulation at G2/M phase at 5 uM after 24 hrs by propidium iodide staining based flow cytometry (reference value: 21.45%); format: functional
HEK-293T = experiment: Cytotoxicity against human 293T cells after 48 hrs by MTT assay; format: cell-based

COc1ccc(-c2cc(COC(=O)COc3cc(O)c4c(=O)cc(-c5ccccc5)oc4c3)nn2-c2ccc(C)cc2)cc1 was tested, and the Activity (HeLa [1]) was 16.6%, the Activity (HeLa [2]) was 86.5% and the Activity (HeLa [3]) was 2.08%. It also gave an Activity (HeLa [4]) of 11.5%, an Activity (HeLa [5]) of 8.16% and an IC50 (HEK-293T) of 194 µM.
